According to ChEMBL document CHEMBL1142706, “Synthesis and evaluation of (pyridylmethylene)tetrahydronaphthalenes/-indanes and structurally modified derivatives: potent and selective inhibitors of aldosterone synthase” (J Med Chem, 2005):

What was measured:
[1] = target: T1, Cytochrome P450 11B2, mitochondrial (Homo sapiens, UniProt P19099); test: In vitro inhibitory concentration against human CYP11B2 expressed in V79MZh hamster fibroblasts incubated with 100 nM of substrate deoxy-corticosterone in presence of the compound
T1 sequence (P19099 whole entry): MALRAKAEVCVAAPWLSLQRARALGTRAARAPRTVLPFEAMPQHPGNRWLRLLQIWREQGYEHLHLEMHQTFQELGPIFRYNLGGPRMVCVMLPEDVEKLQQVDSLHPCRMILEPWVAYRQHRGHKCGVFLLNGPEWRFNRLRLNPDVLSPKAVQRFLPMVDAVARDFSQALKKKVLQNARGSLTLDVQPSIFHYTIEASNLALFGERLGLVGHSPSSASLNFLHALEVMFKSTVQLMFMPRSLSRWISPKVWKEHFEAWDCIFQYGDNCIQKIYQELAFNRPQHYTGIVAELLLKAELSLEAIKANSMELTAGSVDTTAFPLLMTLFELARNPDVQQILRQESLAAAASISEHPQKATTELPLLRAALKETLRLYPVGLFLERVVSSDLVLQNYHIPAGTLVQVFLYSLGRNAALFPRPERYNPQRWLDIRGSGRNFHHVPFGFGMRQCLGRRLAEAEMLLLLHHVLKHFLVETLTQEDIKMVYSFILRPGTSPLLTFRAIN
Outline: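 Intact V79 MZh hamster fibroblasts expressing human CYP11B1 or CYP11B2, incubated with [4-14C]-11-deoxycorticosterone (100 nM) and inhibitor at no fewer than three concentrations to give IC50. Stopped with ethyl acetate, shaken, centrifuged (10 000g, 2 min); steroids in organic phase analysed by HPTLC/phosphoimager. Mean of four determinations, standard deviation less than 5%.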

Aromatase = target: T2, Aromatase (Homo sapiens, UniProt P11511); test: In vitro inhibitory concentration against human placental CYP19 incubated with 500 nM of substrate androstenedione in presence of the compound
T2 sequence (P11511 whole entry): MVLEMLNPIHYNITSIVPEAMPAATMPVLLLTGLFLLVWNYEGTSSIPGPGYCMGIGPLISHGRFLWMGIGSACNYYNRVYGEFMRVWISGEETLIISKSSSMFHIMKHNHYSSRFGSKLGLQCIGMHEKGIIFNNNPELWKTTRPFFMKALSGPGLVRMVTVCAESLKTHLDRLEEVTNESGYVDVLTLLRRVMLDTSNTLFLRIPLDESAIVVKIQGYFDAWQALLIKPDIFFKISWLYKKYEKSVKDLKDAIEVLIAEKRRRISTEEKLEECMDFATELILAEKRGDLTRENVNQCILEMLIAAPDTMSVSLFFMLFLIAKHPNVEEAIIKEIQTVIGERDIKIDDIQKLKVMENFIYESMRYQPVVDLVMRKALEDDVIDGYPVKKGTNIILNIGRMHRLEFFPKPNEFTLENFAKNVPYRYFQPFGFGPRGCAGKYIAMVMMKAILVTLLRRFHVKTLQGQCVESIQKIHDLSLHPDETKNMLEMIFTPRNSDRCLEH

[2] = target: T1, Cytochrome P450 11B2, mitochondrial; test: In vitro inhibition of human CYP11B2 expressed in Schizosaccharomyces pombe incubated with 100 nM of substrate deoxy-corticosterone in presence of 500 nM of compound
Homo sapiens = organism: Homo sapiens; test: In vitro IC50 ratio against human CYP11B1 to that of human CYP11B2
Outline: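 IC50 ratio from V79 MZh hamster fibroblasts expressing human CYP11B1 or CYP11B2, each incubated with [4-14C]-11-deoxycorticosterone (100 nM) and inhibitor at no fewer than three concentrations; steroids extracted into ethyl acetate and quantified by HPTLC with phosphoimaging.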

CYP17 = target: T3, CYP17 (Homo sapiens, UniProt P05093); test: In vitro inhibition of human CYP17 expressed in Escherichia coli incubated with 2.5 uM of substrate progesterone in presence of 2.5 uM of compound; settings: probe progesterone
T3 sequence (P05093 whole entry): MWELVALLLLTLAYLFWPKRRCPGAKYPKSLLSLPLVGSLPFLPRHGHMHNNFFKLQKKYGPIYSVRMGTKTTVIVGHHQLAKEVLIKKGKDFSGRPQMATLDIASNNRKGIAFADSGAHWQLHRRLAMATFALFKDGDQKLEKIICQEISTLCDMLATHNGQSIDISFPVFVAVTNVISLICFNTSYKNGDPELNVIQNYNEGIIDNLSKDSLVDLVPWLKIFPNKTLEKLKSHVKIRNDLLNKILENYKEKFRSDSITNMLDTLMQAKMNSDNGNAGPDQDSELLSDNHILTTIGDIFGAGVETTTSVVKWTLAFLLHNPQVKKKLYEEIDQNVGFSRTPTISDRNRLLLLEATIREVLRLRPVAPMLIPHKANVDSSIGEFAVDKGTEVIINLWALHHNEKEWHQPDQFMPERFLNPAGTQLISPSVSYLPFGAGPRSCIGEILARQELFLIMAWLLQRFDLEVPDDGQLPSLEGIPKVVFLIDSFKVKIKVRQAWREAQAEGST

| SMILES | IC50 [1] | IC50 (Aromatase) | inhibition at 0.5 µM [2] | Selectivity ratio (Homo sapiens) | inhibition at 2.5 µM (CYP17) |
| --- | --- | --- | --- | --- | --- |
| C(=C(c1ccccc1)c1ccccc1)c1cccnc1 | 0.009 µM | 3.63 µM | 5% | – | – |
| Clc1ccc2c(c1)CC/C2=C/c1ccncc1 | 0.301 µM | 1.99 µM | 37% | – | – |
| Fc1ccc2c(c1)CC/C2=C\c1ccnc2ccccc12 | 0.02 µM | > 36 µM | 0% | – | – |
| Clc1cccc2c1CC/C2=C\c1cccnc1 | 0.009 µM | – | – | 33.8 | 14% |
| Fc1ccc2c(c1)CC/C2=C/c1cccc2ncccc12 | 0.031 µM | > 36 µM | 0% | – | – |
| Fc1ccc2c(c1)CC/C2=C/c1cncnc1 | – | 0.79 µM | 14% | – | – |
| COc1ccc2c(c1)CC/C2=C/c1cncs1 | 0.005 µM | 4.83 µM | 17% | – | – |
| COc1cccc2c1/C(=C/c1cccnc1)CC2 | – | – | – | 35.4 | 5% |
| C(=C1/CCc2cc(OCc3ccccc3)ccc21)/c1cccnc1 | – | > 36 µM | 0% | – | 1% |
| COc1ccc2c(c1)CC/C2=C/c1ccncc1 | 0.055 µM | – | 13% | – | – |
| Clc1ccc2c(c1)CC/C2=C/c1cccnc1 | – | – | – | 3.7 | 28% |
| Brc1ccc2c(c1)CC/C2=C\c1cccnc1 | – | – | – | 52.4 | 16% |
| COc1cc2c(cc1OC)/C(=C/c1cccnc1)CCC2 | – | 0.98 µM | 5% | – | 6% |
| Cc1ccc2c(c1)/C(=C/c1cccnc1)CC2 | – | 3.93 µM | 27% | – | 3% |
| COc1ccc2c(c1)CC/C2=C\c1cncs1 | 0.017 µM | 4.33 µM | 18% | – | – |
| N#Cc1ccc(C2CCCc3cncn32)cc1 (stereo not drawn) [FADROZOLE] | – | – | – | – | 5% |
| Brc1ccc2c(c1)CC/C2=C/c1cccnc1 | – | – | – | 1.9 | 24% |
| COc1cc2c(cc1OC)/C(=C/c1ccncc1)CCC2 | 0.011 µM | 0.09 µM | 29% | – | – |
| C(=C1/CC(c2ccccc2)c2ccccc21)/c1cccnc1 (stereo not drawn) | 0.003 µM | 4.06 µM | 0% | – | – |
| Cc1cccc2c1CC/C2=C\c1cccnc1 | – | – | – | 7.1 | 40% |
| Cc1ccc2c(c1)/C(=C\c1ccncc1)CC2 | 0.008 µM | 1.71 µM | 46% | – | – |
| COc1ccc2c(c1)CCC/C2=C/c1ccncc1 | 0.056 µM | 1.01 µM | 36% | – | – |
| C(=C1/CCCc2ccccc21)/c1cccnc1 | 0.022 µM | – | – | 32.5 | 9% |
| Cc1ccc2c(c1)/C(=C/c1ccncc1)CC2 | 0.004 µM | 1.28 µM | 41% | – | – |

| SMILES | IC50 [1] | IC50 (Aromatase) | inhibition at 0.5 µM [2] | Selectivity ratio (Homo sapiens) | inhibition at 2.5 µM (CYP17) |
| --- | --- | --- | --- | --- | --- |
| COc1ccc2c(c1)CC/C2=C\c1cccnc1 | – | – | – | 42.6 | 36% |
| Fc1ccc2c(c1)CC/C2=C\c1cccnc1 | 0.007 µM | – | – | 44.4 | 17% |
| Clc1ccc2c(c1)CC/C2=C\c1cccnc1 | – | – | – | 56.6 | 26% |
| COc1ccc2c(c1)CCC/C2=C/c1cccnc1 | – | – | – | 0.2 | 17% |
| COc1ccc2c(c1)CC/C2=C\c1ccncc1 | 0.059 µM | – | 11% | – | – |
| C(=C1\CCCc2ccccc21)/c1cccnc1 | – | – | – | 10.1 | 24% |
| CCOc1ccc2c(c1)CC/C2=C/c1cccnc1 | – | – | – | 10.9 | 6% |
| COc1ccc2c(c1)/C(=C/c1ccncc1)CC2 | 0.003 µM | – | 26% | – | – |
| C(=C(c1ccccc1)c1ccccc1)c1ccncc1 | 0.022 µM | 0.1 µM | 32% | – | – |
| Fc1cccc2c1CC/C2=C\c1cccnc1 | – | – | – | 36.9 | 42% |
| C(=C1/CCc2ccccc21)/c1ccncc1 | 0.008 µM | – | – | – | – |
| COc1ccc2c(c1)CCC/C2=C\c1cccnc1 | – | – | – | 15.8 | 20% |
| C(=C1c2ccccc2-c2ccccc21)c1cccnc1 | 0.006 µM | 4.81 µM | 0% | – | – |
| COc1ccc2c(c1)/C(=C\c1ccncc1)CC2 | 0.026 µM | – | 24% | – | – |
| Fc1ccc2c(c1)CC/C2=C/c1cccnc1 | 0.011 µM | – | – | 11.4 | 16% |
| Fc1ccc2c(c1)CC/C2=C\c1cccc2ncccc12 | 0.014 µM | > 36 µM | 0% | – | – |
| Clc1cccc2c1CC/C2=C/c1cccnc1 | 0.031 µM | – | – | 21.1 | 32% |
| Fc1ccc2c(c1)CC/C2=C/c1ccnc2ccccc12 | 0.014 µM | > 36 µM | 0% | – | – |
| C(=C1c2ccccc2-c2ccccc21)c1ccncc1 | 0.005 µM | 2.74 µM | 6% | – | – |
| COc1ccc2c(c1)CCC/C2=C\c1ccncc1 | 0.022 µM | 0.8 µM | 31% | – | – |
| CCOc1ccc2c(c1)CC/C2=C\c1cccnc1 | – | – | – | 30 | 13% |
| COc1ccc2c(c1)CC/C2=C/c1cccnc1 | 0.026 µM | – | – | 30.4 | 49% |
| CC1C/C(=C\c2cccnc2)c2ccccc21 (stereo not drawn) | – | 3.68 µM | 47% | – | – |
